In ChEMBL document CHEMBL1124663, “Design, synthesis, antineoplastic activity, and chemical properties of bis(carbamate) derivatives of 4,5-bis(hydroxymethyl)imidazole” (J Med Chem, 1989):

Columns and labels:
Mus musculus [1] = assay: Body weight difference (BWD) of test animals administered with 50 mg/kg compound is determined on day 10 for LOX tumor cells.
Mus musculus [2] = assay: Body weight difference (BWD) of test animals administered with 25 mg/kg compound is determined on day 5 for L1210 tumor cells; assay type: functional
In short: (§1)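 L1210 leukaemia: 10^5 cells implanted ip on day 0 in mice. Freshly prepared saline suspension given ip once daily on days 1–5. Body weight difference in g (treated minus control) taken as day 5 minus day 1. Six animals per dose.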

Mus musculus [3] = assay: The toxicity day was […] for M5076 minus 1 tumor cells of test animals dosed with 100 mg/kg of compound; 10/10; assay type: functional
In short: (§2)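 M5076 sarcoma, 10^6 cells, inoculated ip into B6C3F1 mice on day 0. Fresh saline suspension given ip every fourth day (days 1, 5, 9, 13). Toxicity survivors were scored on day 5 as survivors over initial group. Body-weight difference was day 14 minus day 1.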

Mus musculus [4] = assay: The percent of the median survival time of test mice compared to control mice is % T/C which refers to tumor size in this case. It is determined for mice administered with 100 mg/kg compound on day 11 for MX-1 tumor cells; assay type: functional; settings: route intraperitoneal
In short: (§3)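 Human MX-1 mammary xenograft, a 1 mm3 (0.5 mg) tumor fragment implanted under the renal capsule of NCR-nu mice on day 0. Drug given ip as a fresh saline suspension on days 1, 5 and 9. Tumor size is assessed on day 11. A negative % T/C is percent shrinkage relative to the initial implant. Survivors in the toxicity group are […].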

Mus musculus [5] = assay: Ability of 6.25 mg/kg of compound to kill tumor cells in mice is expressed as the log of the tumor cell population at the onset of treatment minus the log of the tumor cell population at the end of treatment; assay type: functional
Mus musculus [6] = assay: The percent of the median survival time of test mice compared to control mice is determined for mice administered with 50 mg/kg compound; assay type: functional
Mus musculus [7] = assay: The percent of the median survival time of test mice compared to control mice is % T/C which refers to tumor size in this case. It is determined for mice administered with 60 mg/kg compound on day 11 for MX-1 tumor cells; assay type: functional; settings: route intraperitoneal
In short: as §3

Mus musculus [8] = assay: Ability of 25 mg/kg of compound to kill M5076 tumor cells in mice is expressed as the log of the tumor cell population at the onset of treatment minus the log of the tumor cell population at the end of treatment; assay type: functional
In short: (§4)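 M5076 sarcoma, 10^6 cells ip on day 0 in B6C3F1 mice. Drug given ip as a fresh saline suspension every fourth day (days 1, 5, 9, 13). % T/C is median survival of treated versus control mice, counting long-term survivors. Cures are 60-day survivors. Log cell kill is derived from this.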

Mus musculus [9] = assay: Body weight difference (BWD) of test animals administered with 200 mg/kg compound is determined on day 10 for LOX tumor cells.
Mus musculus [10] = assay: Body Weight Difference (BWD) of test animals administered with 25 mg/kg compound is determined on day 5 for P388 tumor cells; assay type: functional
In short: (§5)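 P388 leukaemia: about 10^6 cells in ascitic fluid inoculated ip on day 0 (CD2F1 mice). Compound given ip in normal saline as a freshly prepared solution or suspension, once daily on days 1–5. Treated-minus-control body weight difference in g, taken as day 5 minus day 1 weight. Groups of six.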

Mus musculus [11] = assay: The toxicity day was evaluated on day 5 for L1210 tumor cells of test animals dosed with 12.5 mg/kg of compound; 6/6; assay type: functional
In short: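 L1210 leukaemia, 10^5 cells, implanted ip on day 0. Freshly prepared saline suspension dosed ip daily on days 1-5. Toxicity evaluated on day 5 as survivors over animals in the initial test group.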

Mus musculus [12] = assay: Body weight difference (BWD) of test animals administered with 100 mg/kg compound is determined on day 10 for LOX tumor cells.
Mus musculus [13] = assay: Body weight difference (BWD) of test animals administered with 100 mg/kg compound is determined on day 5 for P388 tumor cells; assay type: functional
In short: as §5

Mus musculus [14] = assay: The toxicity day was evaluated […] for M5076 minus 1 tumor cells of test animals dosed with 25 mg/kg of compound; 10/10; assay type: functional
In short: as §2

Mus musculus [15] = assay: Body weight difference (BWD) of test animals administered with 50 mg/kg compound is determined on day 5 for P388 tumor cells; assay type: functional
In short: as §5

Mus musculus [16] = assay: The toxicity day was evaluated […] for M5076 minus 1 tumor cells of test animals dosed with 200 mg/kg of compound; 10/10; assay type: functional
In short: as §2

Mus musculus [17] = assay: The percent of the median survival time of test mice compared to control mice, administered with 12.5 mg/kg compound on day 5 for L1210 tumor cells; assay type: functional
In short: (§6)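 L1210 leukemia, 10^5 cells implanted ip on day 0. Drug given ip daily on days 1-5 as a saline suspension freshly prepared before each injection. Read-out is median survival of treated versus control mice (% T/C), and log cell kill is derived from it.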

Mus musculus [18] = assay: The toxicity day was evaluated on day 0 for LOX tumor cells of test animals dosed with 25 mg/kg of compound; 6/6; assay type: functional
Mus musculus [19] = assay: The toxicity day was evaluated on day 11 for MX-1 tumor cells of test animals dosed with 60 mg/kg of compound; 6/6; assay type: functional
In short: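 Human MX-1 mammary tumour (1 mm3, 0.5 mg) implanted under the renal capsule of NCR-nu mice on day 0. Drug was given ip as a freshly made saline suspension on days 1, 5 and 9. Readout is survivors over initial group size.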

Mus musculus [20] = assay: The percent of the median survival time of test mice compared to control mice, administered with 100 mg/kg compound on day 5 for L1210 tumor cells; assay type: functional
In short: as §6

Mus musculus [21] = assay: Ability of 100 mg/kg of compound to kill M5076 tumor cells in mice is expressed as the log of the tumor cell population at the onset of treatment minus the log of the tumor cell population at the end of treatment; assay type: functional
In short: as §4

Mus musculus [22] = assay: The […] for M5076 minus 1 tumor cells of test animals dosed with 50 mg/kg of compound; 10/10; assay type: functional
In short: as §2

Mus musculus [23] = assay: Body weight difference (BWD) of test animals administered with 50 mg/kg compound is determined on day 14 for M5076 minus 1 tumor cells; assay type: functional
In short: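 M5076 sarcoma: 10^6 cells inoculated ip on day 0 in B6C3F1 mice. Fresh saline suspension dosed ip every fourth day, on days 1, 5, 9 and 13. Body weight difference in g (treated minus control) taken as day 14 minus day 1. Ten mice per group.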

Mus musculus [24] = assay: The percent of the median survival time of test mice compared to control mice is % T/C. It is determined for mice administered with 100 mg/kg compound on day 0 for LOX 1 tumor cells.; assay type: functional; settings: route intraperitoneal
Mus musculus [25] = assay: Body weight difference (BWD) of test animals administered with 12.5 mg/kg compound is determined on day 5 for L1210 tumor cells; assay type: functional
In short: as §1

Mus musculus [26] = assay: The percent of the median survival time of test mice compared to control mice is % T/C. It is determined for mice administered with 50 mg/kg compound on day 0 for LOX 1 tumor cells.; assay type: functional; settings: route intraperitoneal
Mus musculus [27] = assay: Body weight difference (BWD) of test animals administered with 50 mg/kg compound is determined on day 5 for L1210 tumor cells; assay type: functional
In short: as §1

In the case of `CNC(=O)OCc1nc(SC)n(C)c1COC(=O)NC`, the BWD (Mus musculus [1]) is reported as -3.3 g, the BWD (Mus musculus [2]) is reported as 0 g and the “Survivors / animals tested” value (Mus musculus [3]) is reported as 10. The T/C (Mus musculus [4]) was -73%, the KE (Mus musculus [5]) was -0.83 and the T/C (Mus musculus [6]) was 184%. For the same compound, the T/C (Mus musculus [7]) was -91%, the KE (Mus musculus [8]) was -1.51 and the BWD (Mus musculus [9]) was -11.5 g. For the same compound, the BWD (Mus musculus [10]) was -1.4 g, the “Survivors / animals tested” value (Mus musculus [11]) was 6 and the BWD (Mus musculus [12]) was -5.1 g. The BWD (Mus musculus [13]) was -4.1 g, the “Survivors / animals tested” value (Mus musculus [14]) was 10 and the BWD (Mus musculus [15]) was -2.6 g. For the same compound, the “Survivors / animals tested” value (Mus musculus [16]) was 10, the T/C (Mus musculus [17]) was 103% and the “Survivors / animals tested” value (Mus musculus [18]) was 6. For the same compound, the “Survivors / animals tested” value (Mus musculus [19]) was 6, the T/C (Mus musculus [20]) was 145% and the KE (Mus musculus [21]) was -0.34. For the same compound, the “Survivors / animals tested” value (Mus musculus [22]) was 10, the BWD (Mus musculus [23]) was -0.7 g and the T/C (Mus musculus [24]) was 365%. The BWD (Mus musculus [25]) was -0.2 g, the T/C (Mus musculus [26]) was 231% and the BWD (Mus musculus [27]) was -0.5 g.
